# Experimental data published in the EternaBench riboswitch data.
# System: MS2 coat protein
# Test: apparent Kd, MS2 coat protein; higher = weaker binding; RNA-MaP array; FMN 200 µM where present
# Procedure, shortened: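 On Illumina sequencing-chip clusters, designs were transcribed by stalled E. coli RNA polymerase and titrated with SNAP-549-labelled MS2 coat protein (0.7 or 1.5 nM, doubling to 3 µM), without and then with constant ligand, in 100 mM Tris-HCl pH 7.5, 80 mM KCl, 4 mM MgCl2, BSA, DTT, yeast tRNA and Tween-20. Apparent Kd is the median of filtered per-cluster curve fits to green signal normalised to red-channel RNA signal and control-cluster median Fmax.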
# [1] = designed as: OFF switch for flavin mononucleotide, no ligand
# [2] = ligand present: flavin mononucleotide, designed as: OFF switch for flavin mononucleotide
# [3] = designed as: ON switch for flavin mononucleotide, no ligand
# [4] = ligand present: flavin mononucleotide, designed as: ON switch for flavin mononucleotide
Sequence,apparent Kd [1] [nM],apparent Kd [2] [nM],apparent Kd [3] [nM],apparent Kd [4] [nM]
AUUAUGUAAGGAUAUCUUACAUGUGACUUCGGUCACUGUUCAGAGAAGGUACAUGAGGAUCACCCAUGUAGAAC,17.9,18.4,–,–
UUAAUUUGUCAAGGAUAUGUAAUAUAGAUUAGAAAACAUGAGGAUCACCCAUGUAUAUGGUGGGAACAGAAGGUGAAUGGUUUA,189,160,–,–
UAUAUAAUUAAGAGCUGGUCCAAAACAUGAGGAUCACCCAUGUAGGAUAUCAGCACGAUAAGUGCUGAGAAGGACAUCCAGCUC,18.5,16.4,–,–
ACAUGAGGAUCACCCAUGUUAAAUUAGGAUAUUUGACUGCACAUGAGGUUCACCCAUGUUCUACCGAAGAAGGGAUUAAUAAUU,–,–,50,49.8
GCGGAAGGCACAGGAUAUCGUCCUUAGUUGGUACGAGAAGGGUGGCGCUGCCACAUGAGGAUCACCCAUGUGCCUUGACUAUAG,–,–,245,1180
GGGAAUAAACCCGUCUCCGCUCAACCAGAAGGGCACGAUAAUAUUACAUGAGGAUCACCCAUGUUGCAGGAUAUGGUGAGCCUC,–,–,191,52.9
AUGCCCUGAGGAUAUCUCAUCUCGCACAUGAGGAUCACCCAUGUUCUUCUCUGGGUUUCGAGAGAAGGCAGGCCUA,701,366,–,–
AGUACUCAAAGAGUACGCGUAAGCACAUGAGGAUCACCCAUGUAGGAUAUGCUACUCAAAGAGUAGUAGAAGGACAUAUUCCUC,5.85,7.46,–,–
CCUCAACAGUAGGAUAUCAUAUAACUAUUGUGAUGAGAAGGACUGACAUGAGGAUCACCCAUGUUAACGUGAUA,18,24.9,–,–
GCCAUCACAUGAGGAUAUGCUCCCGUUUCGGGAGCAGAAGGCGUGUCAUAAGACAUGAGGAUCACCCAUGUAGUUAAGAUGGCA,–,–,399,12.7
AAAUCGUCAGGAUAUGCAUGUAAUUGUUACAUUUCUCCGUUGCAGAAGGGACAUGAGGAUCACCCAUGUAAGUC,31.2,29.2,–,–
GGGUGCUCACCGCCUUAACAUGAGGAUCACCCAUGUGGAGUGCAGGAUAUACGUUUCUAUCAUACGUAGAAGGGCACCGCGCAG,5.59,5.03,–,–
GUAGCUAUCGGAGGAUAUUCAUACCGGAAACGGACAUGAGGAUCACCCAUGUGGCGAAAGCCUUGGGAGAAGGCUGAUAGCUAC,–,–,257,7.37
CGUAGGAUCCAGAAGGCAUGAACAUGAGGAUCACCCAUGUCAAAAGACAUGAGGAUAUGGAUCCUACGAAAAGUGCGAAAGCAC,–,–,19,5.55
AAAUGGAACUAAGGAUAUCUGUAUUUUGUUGAAACAUGAGGAUCACCCAUGUUCAUGAAAUUAUAGGAGAAGGUAGAUCCAUAA,–,–,4.51,4.6
AUACAUGAGGAUCACCCAUGUCAGCGGCAGUGCUGCAGAUCAAGAAGGGAUCCCGUGGGCCGGGAUCAGGAUAUUGAUCCUGCA,–,–,105,18.6
UGAUCUUACAUGAGGAUCACCCAUGUAGACCAGUAACUAACCAGAAGGCACGUAGAGUAAAACAGUGAGGAUAUGGAUGACAUA,–,–,6.66,5.5
AAUAAACUCACAGGAUAUAGCAGAGGUCGCUUGAACUUACAGGCGACGAGGCUAGAAGGGUGACCACAUGAGGAUCACCCAUGU,–,–,1190,135
UAGAAGUCAGGAUAUCCUGCUCGUCACUUGCGUGAUGAGUAGGAGAAGGGACAUGAGGAUCACCCAUGUAAAGA,53.8,53.4,–,–
CCCUGAGAUUGGUUAAUUGGCUGAUAGGAUAUCCUCGGACAUGAGGAUCACCCAUGUUAACUAUUGGAGAAGGGUCAGCGAAAG,–,–,607,90.2
GGUGCACGCACAGGAUAUCCGGCGGAGCUCGUCGGAGAAGGGUGACAUGAGGAUCACCCAUGUACGUGCAACUCGGUUUGAGAG,–,–,22.4,48.9
UAGUAGAUCCGAGGAUAUACAAUCCGGAAACGGUACAUGAGGAUCACCCAUGUAGAAGGCGGAUCUACAGGUACUAAAGUACCG,6.19,9.18,–,–
GUGUCGGGAGGAUAUGCGUGGAUUGUUCUCGUAUGGUGUCUACAUGAGGAUCACCCAUGUAGAAGGUCUGGCGC,20.8,61.1,–,–
CAGAAGUCAGGAUAUGCUGCUCGUCACUUGCGUGAUGAGUAGCAGAAGGGACAUGAGGAUCACCCAUGUAAAGG,160,417,–,–
CGCGAAAGAUUAUUAUGAAUAAACAUGAGGAUCACCCAUGUAUAGGAUAUGCAGUGGAAUACACUGCAGAAGGAUACAUACGCG,22.2,123,–,–
AAGAAGUGAGGAUAUGUCUGUGCGAAAAAAAAAAAGUGCAGACAGAAGGCACAUGAGGAUCACCCAUGUCAAAA,25.6,37.1,–,–
GUACAUGAGCAGAAGGGCAUUUAAUUAGAUUUUUAUGUUGAUCAGAAAUGCAGGAUAUGUUAAACAUGAGGAUCACCCAUGUAC,–,–,218,24.1
